Published values of several laboratories.
Each line is one published result; the experiments were not run side by side.
Target: Dual specificity tyrosine-phosphorylation-regulated kinase 1A (DYRK1A, Homo sapiens, UniProt Q13627)

Structure (SMILES) | test | setting | quantity | result
CC(C)S(=O)(=O)c1ccc2nccc(Nc3ccc4sc(C5CCCC5)nc4c3)c2c1 | enzyme activity, inhibitor | 1 µM | activity vs control | 103%
O=[N+]1C=CC(=C2C=CN([O-])C=C2)C=C1 | enzyme activity, inhibitor, ADP detection | 10 µM | inhibition | 52.8%
C1=C/COCc2cc(ccc2OCCN2CCCC2)Nc2nccc(n2)-c2cccc(c2)COC/1 | binding | 0.1 µM | remaining binding | 52%
CN1CCN(C(=O)c2ccc(NC(=O)Nc3ccc(N(C)c4ccnc(Nc5ccc(CS(C)(=O)=O)cc5)n4)cc3)cc2)CC1 | binding | 1 µM | remaining binding | 62%
C=C(C)C1CCC(C)=C1COC(=O)c1cc([N+](=O)[O-])cc([N+](=O)[O-])c1 (stereo not shown) | enzyme activity, inhibitor, ADP detection | 10 µM | inhibition | 10.3%
COc1ccc2oc(-c3ccc4nc(N)oc4c3)c/c(=N\c3ccccc3NC(=O)CCN)c2c1 | binding, competition with immobilised ligand | 1 µM | remaining binding | 111%
CCOC(=O)c1c(NC(=O)CCC(=O)OC)sc2c1CCCC2 | enzyme activity, inhibitor, ADP detection | 10 µM | inhibition | 18.3%
CC(=O)ON=C1C=CC(=C(C#N)c2ccccc2)C=C1 | enzyme activity, inhibitor, ADP detection | 2 µM | activity vs control | 99%
C=CC(=O)N1CCC([C@@H]2CCNc3c(C(N)=O)c(-c4ccc(Oc5ccccc5)cc4)nn32)CC1 | cell-free assay | 1 µM | inhibition | 3%
c1cnc(-c2nnc3sc(C45CC6CC(CC(C6)C4)C5)nn23)cn1 | enzyme activity, inhibitor, ADP detection | 10 µM | inhibition | 8.44%
C[C@H]1CC[C@H](n2c3cnccc3c3cnc(Nc4ccc5c(n4)CCN(C(=O)CO)C5)nc32)CC1 | cell-free assay | 1 µM | remaining signal | 0%
CC#CC(=O)N1CCC[C@H]1c1nc(-c2ccc(C(=O)Nc3ccccn3)cc2)c2c(N)nccn12 | enzyme activity, inhibitor | 1 µM | inhibition | 3%
CCCCC(=O)Nc1ccc(-c2ccc3ncn(CCC)c(=O)c3c2)cn1 | binding, competition with immobilised ligand | 0.5 µM | remaining binding | 81%
